Assay [1] relates to J774. The experiment in a line: Antiinflammatory activity against mouse J774 cells assessed as inhibition of LPS-induced COX-2 expression at 10 uM after 24 hrs by Western blot analysis. The class given is functional. The settings on record: J774, 24 h. The method, boiled down:
(§1)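 Murine J774 macrophages were grown 72 h to confluence in DMEM with 10% heat-inactivated FBS at 37 °C, 5% CO2. Compound was added in fresh medium with LPS for 24 h. Cells were lysed, and 20 μg protein was immunoblotted for COX-2 or iNOS with actin as the loading control, detected by chemiluminescence. n = 4, mean ± SEM versus LPS alone.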

In assay [2] the test system is J774. Kind of assay: Antiinflammatory activity against mouse J774 cells assessed as inhibition of LPS-induced iNOS expression at 10 uM after 24 hrs by Western blot analysis. Format: functional, cell-based. The essentials: as §1
Assay [3] has as its system J774. Kind of assay: Antiinflammatory activity against mouse J774 cells assessed as inhibition of LPS-induced MCP-1 production at 10 uM after 24 hrs by ELISA. The class given is functional. The settings on record: J774, 24 h. The essentials:
(§2)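 J774 macrophages were grown 72 h to confluence, then exposed to LPS with compound at 10 μM in fresh medium for 24 h. IL-6 and MCP-1 in the culture medium were quantified by ELISA. n = 4, mean ± SEM relative to LPS-only cells.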

For assay [4], the system named is J774. The experiment in a line: Antiinflammatory activity against mouse J774 cells assessed as inhibition of LPS-induced nitric oxide production at 10 uM by Griess assay. The class given is functional. The essentials: (§3)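 Confluent J774 monolayers were treated with LPS plus compound at 10 μM in fresh medium, 24 h. NO was read as accumulated nitrite in the medium by Griess reaction. n = 4, mean ± SEM versus cells cultured with LPS only.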

Assay [5] relates to J774. Kind of assay: Antiinflammatory activity against mouse J774 cells assessed as inhibition of LPS-induced IL-6 production at 10 uM after 24 hrs by ELISA. The class given is functional. As to conditions: J774, 24 h. The essentials:
as §2

The subject of assay [6] is J774. Kind of assay: Antiinflammatory activity against mouse J774 cells assessed as inhibition of LPS-induced COX-2 expression measured as remaining protein levels at 10 uM after 24 hrs by Western blot analysis. Format: functional. The method, boiled down:
as §1

The subject of assay [7] is J774. The experiment in a line: Antiinflammatory activity against mouse J774 cells assessed as inhibition of LPS-induced IL-6 production measured as remaining IL-6 levels at 10 uM after 24 hrs by ELISA. Format: functional. The essentials: as §2
Assay [8] relates to J774. Kind of assay: Downregulation of LPS-induced MCP-1 expression in mouse J774 cells at 0.3 to 10 uM after 24 hrs by ELISA. Format: functional, cell-based. The essentials: (§4)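 LPS-stimulated J774 cells were incubated 24 h with compound at 0.3–10 μM. IL-6 and MCP-1 concentrations in the medium were determined by ELISA. Mean + SEM, n = 4, compared with LPS alone.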
For assay [9], the system named is J774. The experiment in a line: Antiinflammatory activity against mouse J774 cells assessed as inhibition of LPS-induced MCP-1 production measured as remaining MCP-1 levels at 10 uM after 24 hrs by ELISA. The class given is functional. The method, boiled down:
as §2

In assay [10] the test system is J774. The experiment in a line: Antiinflammatory activity in mouse J774 cells assessed as inhibition of LPS-induced nitric oxide production measured as remaining nitric oxide levels at 10 uM by Griess assay. The class given is functional. The method, boiled down:
as §3

The test system of assay [11] is J774. The experiment in a line: Antiinflammatory activity in mouse J774 cells assessed as inhibition of LPS-induced iNOS expression measured as remaining protein levels at 10 uM after 24 hrs by Western blot analysis. Format: functional. The essentials:
as §1

Assay [12] relates to J774. The experiment in a line: Downregulation of LPS-induced iNOS mRNA levels in mouse J774 cells after 6 to 24 hrs by qRT-PCR method. Format: functional, cell-based. The essentials:
(§5)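 Activated J774 cells received compound at 10 μM alongside LPS. At 3, 6 or 24 h, total RNA was extracted and iNOS, IL-6 or MCP-1 mRNA was measured by TaqMan quantitative RT-PCR (40 cycles, 95 °C/60 °C) in duplicate. Levels came from a standard curve and were normalized to GAPDH. n = 4 versus LPS only.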

For assay [13], the system named is J774. Kind of assay: Downregulation of LPS-induced iNOS expression in mouse J774 cells at 0.3 to 10 uM after 24 hrs by Western blot analysis. The class given is functional, cell-based. The essentials: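 Dose–response was run in LPS-activated J774 macrophages over 24 h, with iNOS protein detected by Western blot and actin as the loading control.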
In assay [14] the test system is J774. The experiment in a line: Downregulation of LPS-induced IL-6 expression in mouse J774 cells at 0.3 to 10 uM after 24 hrs by ELISA. Format: functional, cell-based. The method, boiled down: as §4
In assay [15] the test system is Mus musculus. The experiment in a line: Antiinflammatory activity in C57BL/6NCrl mouse assessed as inhibition of carrageenan-induced paw edema at 10 mg/kg, ip administered 2 hrs prior to carrageenan challenge measured after 6 hrs by plethysmometry. The class given is functional. The method, boiled down: (§6)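 Eight-week-old male mice were dosed ip with compound (10 mg/kg), dexamethasone (2 mg/kg) or PBS-8% DMSO vehicle 2 h before carrageenan. Under medetomidine/ketamine anesthesia, 45 μL of 1.5% λ-carrageenan in saline was given intradermally into one hindpaw, with saline in the contralateral paw. Paw volume was measured by plethysmometer before and at 3 and 6 h. n = 6–12.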

Assay [16] concerns Mus musculus. Kind of assay: Antiinflammatory activity in C57BL/6NCrl mouse assessed as inhibition of carrageenan-induced paw edema at 10 mg/kg, ip administered 2 hrs prior to carrageenan challenge measured after 3 hrs by plethysmometry. Format: functional. The method, boiled down:
as §6

The subject of assay [17] is J774. Kind of assay: Downregulation of LPS-induced MCP-1 mRNA levels in mouse J774 cells after 3 to 6 hrs by qRT-PCR method. The class given is functional, cell-based. The method, boiled down:
as §5

The test system of assay [18] is J774. Kind of assay: Downregulation of LPS-induced IL-6 mRNA levels in mouse J774 cells after 6 hrs by qRT-PCR method. Format: functional, cell-based. The method, boiled down: as §5

Activity calls are given as the source filed them. The rule behind the calls is not given here.

As for `C[C@@H]1C[C@H]2[C@@H]3CCC4=CC(=O)C=C[C@]4(C)[C@@]3(F)[C@@H](O)C[C@]2(C)[C@@]1(O)C(=O)CO` [DEXAMETHASONE], the inhibition at 10 µM was 90% in the assay with J774 [1], 38% in the assay on J774 [3], 85% in the assay on J774 [4] and 86% with J774 [5]. In addition, the inhibition result in the assay with J774 [2] is “Active”.
For the molecule `C=C(C)[C@@H]1CC[C@]2(C(=O)O)CC[C@]3(C)[C@H](CC[C@@H]4[C@@]5(C)Cc6c[nH]nc6C(C)(C)[C@@H]5CC[C@]43C)[C@@H]12`, the Activity with J774 [6] was 58.2%; in the assay on J774 [9] it was 28%; in the assay with J774 [11], 27.5%. In addition, in the assay with J774 [7], the “Remaining IL-6 level (% of LPS-only)” value came out at 39.5%. The outcome in the assay on J774 [8], with J774 [12], in the assay with J774 [13], in the assay on J774 [14], with J774 [17] and with J774 [18] was Active. The “Remaining nitric oxide level (% of LPS-only control)” value in the assay on J774 [10] is listed as 53.3%. The inhibition in vivo at 10 mg/kg in the assay on Mus musculus [15] amounted to 44%; in the assay on Mus musculus [16] it was 27%.

For the origin of these results see ChEMBL document CHEMBL3797069, “Betulin Derivatives Effectively Suppress Inflammation in Vitro and in Vivo” (J Nat Prod, 2016).
